Non-standard residues stand in square brackets, D forms with d. Residues, ends and D or L forms follow the SMILES beside them. *: point of attachment. Phe(4-guanidino) = N=C(N)Nc1ccc(C[C@H](N)C(=O)O)cc1; Phe(4-NH2) = Nc1ccc(C[C@H](N)C(=O)O)cc1; Phg = N[C@H](C(=O)O)c1ccccc1; Bz = O=C(c1ccccc1)*
Target: Genome polyprotein (West Nile virus, UniProt P06935)
Test: Inhibition of West Nile virus NS2B-NS3 protease preincubated with protein for 15 mins followed by Abz-Gly-Leu-Lys-Arg-Gly-Gly-3-(NO2)-Tyr substrate addition measured by continuous fluorometric analysis
Conditions: not given
Outline: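 WNV protease (150 nM), 15-min preincubation with inhibitor in pH 9.0 Tris buffer, then 50 μM FRET substrate. Read at ex 320/em 405 nm. Done for compounds with ≥90% single-point inhibition, using graded inhibitor concentrations in triplicate, with the curve fitted.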

Genome polyprotein, sequence (P06935 1371-1501 limits assumed): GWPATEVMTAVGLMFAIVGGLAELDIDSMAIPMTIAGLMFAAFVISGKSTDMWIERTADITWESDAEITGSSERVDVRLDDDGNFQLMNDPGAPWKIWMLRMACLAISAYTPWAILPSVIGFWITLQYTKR
Genome polyprotein, sequence (P06935 1502-2120 limits assumed): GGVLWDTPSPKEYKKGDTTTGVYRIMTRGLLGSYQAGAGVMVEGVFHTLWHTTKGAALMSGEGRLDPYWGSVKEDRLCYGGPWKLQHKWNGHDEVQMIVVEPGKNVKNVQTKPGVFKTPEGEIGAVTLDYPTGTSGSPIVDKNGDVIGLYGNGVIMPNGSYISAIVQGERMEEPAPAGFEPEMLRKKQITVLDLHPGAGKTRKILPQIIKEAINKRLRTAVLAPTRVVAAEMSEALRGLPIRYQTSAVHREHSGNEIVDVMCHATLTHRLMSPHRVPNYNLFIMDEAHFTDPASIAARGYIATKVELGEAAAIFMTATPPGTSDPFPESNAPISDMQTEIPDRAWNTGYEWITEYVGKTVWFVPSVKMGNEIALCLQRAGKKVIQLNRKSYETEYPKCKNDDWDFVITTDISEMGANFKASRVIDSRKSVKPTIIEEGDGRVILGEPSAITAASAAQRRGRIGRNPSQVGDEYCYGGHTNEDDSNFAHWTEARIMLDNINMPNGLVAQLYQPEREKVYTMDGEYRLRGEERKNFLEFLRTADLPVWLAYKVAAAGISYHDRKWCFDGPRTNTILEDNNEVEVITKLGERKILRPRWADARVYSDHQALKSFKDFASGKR

SMILES	IC50 [nM]
CC(=O)Nc1ccc(C[C@H](NC(=O)c2ccccc2)C(=O)N[C@@H](CCCCN)C(=O)N[C@H](C(N)=O)c2ccccc2)cc1 (Bz-[Phe(4-NH2)](Ac)-Lys-[Phg]-NH2)	3850

System: not listed separately
Test: Permeability of the compound at 200 uM incubated for 5 hrs by PAMPA
Format: physicochemical
Conditions: not given
Outline: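 PAMPA in PBS: donor wells held 200 μM compound (triplicate) against PBS acceptor, 5 h at room temperature. Donor and acceptor concentrations were quantified by RP-18 HPLC-UV against calibration curves (10–200 μM). Pe and membrane retention were calculated by a literature method. Amiloride, caffeine, famotidine, furosemide and phenytoin served as references.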

SMILES	permeability
N=C(N)Nc1ccc(C[C@H](NC(=O)c2ccccc2)C(=O)N[C@@H](CCCCN)C(=O)N[C@H](C(N)=O)c2ccccc2)cc1 (Bz-[Phe(4-guanidino)]-Lys-[Phg]-NH2)	impermeable
N=C(N)c1ccc(C[C@H](NC(=O)c2ccc(C(F)(F)F)cc2)C(=O)N[C@@H](CCCCN)C(=O)N[C@H](C(N)=O)c2ccccc2)cc1	impermeable
N=C(N)c1cccc(C[C@H](NC(=O)c2ccc(C(F)(F)F)cc2)C(=O)N[C@@H](CCCCN)C(=O)N[C@H](C(N)=O)c2ccccc2)c1	impermeable
N=C(N)c1ccc(C[C@H](NC(=O)CCc2ccccc2)C(=O)N[C@@H](CCCCN)C(=O)N[C@H](C(N)=O)c2ccccc2)cc1	impermeable
CC(=O)Nc1ccc(C[C@H](NC(=O)c2ccccc2)C(=O)N[C@@H](CCCCN)C(=O)N[C@H](C(N)=O)c2ccccc2)cc1 (Bz-[Phe(4-NH2)](Ac)-Lys-[Phg]-NH2)	impermeable

Target: Trypsin (Homo sapiens, UniProt P07477+P07478+P35030)
Test: Inhibition of trypsin (unknown origin) at 50 uM preincubated with protein for 15 mins followed by boc-Val-Pro-Arg-AMC substrate addition measured by continuous fluorometric analysis
Format: protein assay
Conditions: not given
Outline: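 Trypsin (1 nM) was preincubated 15 min with inhibitor (50 μM final) in 50 mM Tris-HCl pH 7.5, 150 mM NaCl, 0.05% Tween 20. boc-Val-Pro-Arg-AMC (50 μM final) was added. Continuous fluorescence at ex 355/em 460 nm; rate compared with an uninhibited control. Triplicate.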

SMILES	inhibition [%]
N=C(N)Nc1ccc(C[C@H](NC(=O)c2ccccc2)C(=O)N[C@@H](CCCCN)C(=O)N[C@H](C(N)=O)c2ccccc2)cc1 (Bz-[Phe(4-guanidino)]-Lys-[Phg]-NH2)	16.2
N=C(N)c1ccc(C[C@H](NC(=O)c2ccc(C(F)(F)F)cc2)C(=O)N[C@@H](CCCCN)C(=O)N[C@H](C(N)=O)c2ccccc2)cc1	43.4
N=C(N)c1cccc(C[C@H](NC(=O)c2ccc(C(F)(F)F)cc2)C(=O)N[C@@H](CCCCN)C(=O)N[C@H](C(N)=O)c2ccccc2)c1	27.1
N=C(N)c1ccc(C[C@H](NC(=O)CCc2ccccc2)C(=O)N[C@@H](CCCCN)C(=O)N[C@H](C(N)=O)c2ccccc2)cc1	4.4
CC(=O)Nc1ccc(C[C@H](NC(=O)c2ccccc2)C(=O)N[C@@H](CCCCN)C(=O)N[C@H](C(N)=O)c2ccccc2)cc1 (Bz-[Phe(4-NH2)](Ac)-Lys-[Phg]-NH2)	0

System: dengue virus type 2
Test: Antiviral activity against wild type Dengue virus (serotype 2) infected in human Huh-7 cells assessed as inhibition of viral replication at 50 uM incubated for 48 hrs measured by Cell-Titer Glo Luminescent viability assay
Format: functional
Conditions: Huh-7, 48 h

SMILES	inhibition at 50 µM [%]
N=C(N)c1ccc(C[C@H](NC(=O)c2ccc(C(F)(F)F)cc2)C(=O)N[C@@H](CCCCN)C(=O)N[C@H](C(N)=O)c2ccccc2)cc1	38.2
N=C(N)c1ccc(C[C@H](NC(=O)CCc2ccccc2)C(=O)N[C@@H](CCCCN)C(=O)N[C@H](C(N)=O)c2ccccc2)cc1	58.8

System: dengue virus type 2
Test: Inhibition of Dengue virus (serotype 2) NS2B-NS3 protease at 50 uM preincubated with protein for 15 mins followed by Abz-Nle-Lys-Arg-Arg-Ser-3-(NO2)Tyr substrate addition measured by continuous fluorometric analysis
Conditions: not given
Outline: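 Continuous FRET assay in 50 mM Tris-HCl pH 9.0, 10% ethylene glycol, 0.0016% Brij 58. DENV2 protease (100 nM) was preincubated 15 min with inhibitor (50 μM final), then Abz-Nle-Lys-Arg-Arg-Ser-3-(NO2)Tyr (50 μM final; Km 105 μM) was added. Read at ex 320/em 405 nm as slope over 15 min, relative to an uninhibited control. Triplicate.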

SMILES	inhibition [%]
N=C(N)Nc1ccc(C[C@H](NC(=O)c2ccccc2)C(=O)N[C@@H](CCCCN)C(=O)N[C@H](C(N)=O)c2ccccc2)cc1 (Bz-[Phe(4-guanidino)]-Lys-[Phg]-NH2)	99.9
N=C(N)c1ccc(C[C@H](NC(=O)c2ccc(C(F)(F)F)cc2)C(=O)N[C@@H](CCCCN)C(=O)N[C@H](C(N)=O)c2ccccc2)cc1	99.8
N=C(N)c1cccc(C[C@H](NC(=O)c2ccc(C(F)(F)F)cc2)C(=O)N[C@@H](CCCCN)C(=O)N[C@H](C(N)=O)c2ccccc2)c1	95.8
N=C(N)c1ccc(C[C@H](NC(=O)CCc2ccccc2)C(=O)N[C@@H](CCCCN)C(=O)N[C@H](C(N)=O)c2ccccc2)cc1	101
CC(=O)Nc1ccc(C[C@H](NC(=O)c2ccccc2)C(=O)N[C@@H](CCCCN)C(=O)N[C@H](C(N)=O)c2ccccc2)cc1 (Bz-[Phe(4-NH2)](Ac)-Lys-[Phg]-NH2)	34.8

System: not listed separately
Test: Inhibition of Dengue virus (serotype 2) NS2B-NS3 protease preincubated with protein for 15 mins followed by Abz-Nle-Lys-Arg-Arg-Ser-3-(NO2)Tyr substrate addition measured by continuous fluorometric analysis
Set-up: species or system dengue virus type 2
Conditions: not given
Outline: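 DENV2 protease (100 nM) in Tris-HCl pH 9.0/ethylene glycol/Brij 58 buffer, preincubated 15 min with inhibitor, then 50 μM FRET substrate added. Read at ex 320/em 405 nm over 15 min. Done for compounds with ≥70% inhibition, using series of 0–2.5, 0–6 or 0–30 μM, in triplicate, with nonlinear fitting. Ki came from substrate at 50–200 μM via Cheng–Prusoff.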

SMILES	IC50 [nM]	Ki [nM]
N=C(N)Nc1ccc(C[C@H](NC(=O)c2ccccc2)C(=O)N[C@@H](CCCCN)C(=O)N[C@H](C(N)=O)c2ccccc2)cc1 (Bz-[Phe(4-guanidino)]-Lys-[Phg]-NH2)	580	
N=C(N)c1ccc(C[C@H](NC(=O)c2ccc(C(F)(F)F)cc2)C(=O)N[C@@H](CCCCN)C(=O)N[C@H](C(N)=O)c2ccccc2)cc1	210	139
N=C(N)c1cccc(C[C@H](NC(=O)c2ccc(C(F)(F)F)cc2)C(=O)N[C@@H](CCCCN)C(=O)N[C@H](C(N)=O)c2ccccc2)c1	5810	
N=C(N)c1ccc(C[C@H](NC(=O)CCc2ccccc2)C(=O)N[C@@H](CCCCN)C(=O)N[C@H](C(N)=O)c2ccccc2)cc1	260	160

System: not listed separately
Test: Half life in Sprague-Dawley rat liver microsomes at 100 uM incubated for 30 mins by HPLC analysis
Format: ADME
Conditions: not given
Outline: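 Pooled male Sprague-Dawley rat liver microsomes (0.2 mg/mL protein) with NADPH (5 mM) in DPBS, preincubated 15 min at 37 °C. Compound (100 μM) was then incubated 30 min at 37 °C. Aliquots at 0, 2, 5, 10, 20 and 30 min were quenched with acetonitrile, iced, and centrifuged. Parent remaining was measured by RP-HPLC-UV peak area versus reference. Testosterone served as activity control.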

SMILES	half-life at 100 µM [min]
N=C(N)c1ccc(C[C@H](NC(=O)CCc2ccccc2)C(=O)N[C@@H](CCCCN)C(=O)N[C@H](C(N)=O)c2ccccc2)cc1	22

System: not listed separately
Test: Cytotoxicity against human HuH7 cells at 50 uM incubated for 48 hrs measured by Cell-Titer Glo Luminescent viability Assay
Format: cell-based
Conditions: huh-7, 48 h

SMILES	Activity
N=C(N)c1ccc(C[C@H](NC(=O)c2ccc(C(F)(F)F)cc2)C(=O)N[C@@H](CCCCN)C(=O)N[C@H](C(N)=O)c2ccccc2)cc1	Non-toxic
N=C(N)c1ccc(C[C@H](NC(=O)CCc2ccccc2)C(=O)N[C@@H](CCCCN)C(=O)N[C@H](C(N)=O)c2ccccc2)cc1	Non-toxic

Target: Prothrombin (Homo sapiens, UniProt P00734)
Test: Inhibition of human thrombin at 25 uM preincubated with protein for 15 mins followed by boc-Val-Pro-Arg-AMC substrate addition measured after 10 mins by continuous fluorometric analysis
Conditions: not given

SMILES	inhibition [%]
N=C(N)Nc1ccc(C[C@H](NC(=O)c2ccccc2)C(=O)N[C@@H](CCCCN)C(=O)N[C@H](C(N)=O)c2ccccc2)cc1 (Bz-[Phe(4-guanidino)]-Lys-[Phg]-NH2)	7.6
N=C(N)c1ccc(C[C@H](NC(=O)c2ccc(C(F)(F)F)cc2)C(=O)N[C@@H](CCCCN)C(=O)N[C@H](C(N)=O)c2ccccc2)cc1	50.3
N=C(N)c1cccc(C[C@H](NC(=O)c2ccc(C(F)(F)F)cc2)C(=O)N[C@@H](CCCCN)C(=O)N[C@H](C(N)=O)c2ccccc2)c1	66.6
N=C(N)c1ccc(C[C@H](NC(=O)CCc2ccccc2)C(=O)N[C@@H](CCCCN)C(=O)N[C@H](C(N)=O)c2ccccc2)cc1	24.7
CC(=O)Nc1ccc(C[C@H](NC(=O)c2ccccc2)C(=O)N[C@@H](CCCCN)C(=O)N[C@H](C(N)=O)c2ccccc2)cc1 (Bz-[Phe(4-NH2)](Ac)-Lys-[Phg]-NH2)	7.4

Target: Genome polyprotein (West Nile virus) (UniProt P06935)
Test: Inhibition of West Nile virus NS2B-NS3 protease at 50 uM preincubated with protein for 15 mins followed by Abz-Gly-Leu-Lys-Arg-Gly-Gly-3-(NO2)-Tyr substrate addition measured by continuous fluorometric analysis
Conditions: not given
Outline: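 WNV NS2B-NS3pro (150 nM) was preincubated 15 min with inhibitor (50 μM final) in 50 mM Tris-HCl pH 9.0, 10% ethylene glycol, 0.0016% Brij 58. Abz-Gly-Leu-Lys-Arg-Gly-Gly-3-(NO2)-Tyr (50 μM; Km 212 μM) started the reaction. Continuous read at ex 320/em 405 nm for 15 min against an uninhibited control. Triplicate.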

Genome polyprotein (West Nile virus), sequence (P06935 whole entry): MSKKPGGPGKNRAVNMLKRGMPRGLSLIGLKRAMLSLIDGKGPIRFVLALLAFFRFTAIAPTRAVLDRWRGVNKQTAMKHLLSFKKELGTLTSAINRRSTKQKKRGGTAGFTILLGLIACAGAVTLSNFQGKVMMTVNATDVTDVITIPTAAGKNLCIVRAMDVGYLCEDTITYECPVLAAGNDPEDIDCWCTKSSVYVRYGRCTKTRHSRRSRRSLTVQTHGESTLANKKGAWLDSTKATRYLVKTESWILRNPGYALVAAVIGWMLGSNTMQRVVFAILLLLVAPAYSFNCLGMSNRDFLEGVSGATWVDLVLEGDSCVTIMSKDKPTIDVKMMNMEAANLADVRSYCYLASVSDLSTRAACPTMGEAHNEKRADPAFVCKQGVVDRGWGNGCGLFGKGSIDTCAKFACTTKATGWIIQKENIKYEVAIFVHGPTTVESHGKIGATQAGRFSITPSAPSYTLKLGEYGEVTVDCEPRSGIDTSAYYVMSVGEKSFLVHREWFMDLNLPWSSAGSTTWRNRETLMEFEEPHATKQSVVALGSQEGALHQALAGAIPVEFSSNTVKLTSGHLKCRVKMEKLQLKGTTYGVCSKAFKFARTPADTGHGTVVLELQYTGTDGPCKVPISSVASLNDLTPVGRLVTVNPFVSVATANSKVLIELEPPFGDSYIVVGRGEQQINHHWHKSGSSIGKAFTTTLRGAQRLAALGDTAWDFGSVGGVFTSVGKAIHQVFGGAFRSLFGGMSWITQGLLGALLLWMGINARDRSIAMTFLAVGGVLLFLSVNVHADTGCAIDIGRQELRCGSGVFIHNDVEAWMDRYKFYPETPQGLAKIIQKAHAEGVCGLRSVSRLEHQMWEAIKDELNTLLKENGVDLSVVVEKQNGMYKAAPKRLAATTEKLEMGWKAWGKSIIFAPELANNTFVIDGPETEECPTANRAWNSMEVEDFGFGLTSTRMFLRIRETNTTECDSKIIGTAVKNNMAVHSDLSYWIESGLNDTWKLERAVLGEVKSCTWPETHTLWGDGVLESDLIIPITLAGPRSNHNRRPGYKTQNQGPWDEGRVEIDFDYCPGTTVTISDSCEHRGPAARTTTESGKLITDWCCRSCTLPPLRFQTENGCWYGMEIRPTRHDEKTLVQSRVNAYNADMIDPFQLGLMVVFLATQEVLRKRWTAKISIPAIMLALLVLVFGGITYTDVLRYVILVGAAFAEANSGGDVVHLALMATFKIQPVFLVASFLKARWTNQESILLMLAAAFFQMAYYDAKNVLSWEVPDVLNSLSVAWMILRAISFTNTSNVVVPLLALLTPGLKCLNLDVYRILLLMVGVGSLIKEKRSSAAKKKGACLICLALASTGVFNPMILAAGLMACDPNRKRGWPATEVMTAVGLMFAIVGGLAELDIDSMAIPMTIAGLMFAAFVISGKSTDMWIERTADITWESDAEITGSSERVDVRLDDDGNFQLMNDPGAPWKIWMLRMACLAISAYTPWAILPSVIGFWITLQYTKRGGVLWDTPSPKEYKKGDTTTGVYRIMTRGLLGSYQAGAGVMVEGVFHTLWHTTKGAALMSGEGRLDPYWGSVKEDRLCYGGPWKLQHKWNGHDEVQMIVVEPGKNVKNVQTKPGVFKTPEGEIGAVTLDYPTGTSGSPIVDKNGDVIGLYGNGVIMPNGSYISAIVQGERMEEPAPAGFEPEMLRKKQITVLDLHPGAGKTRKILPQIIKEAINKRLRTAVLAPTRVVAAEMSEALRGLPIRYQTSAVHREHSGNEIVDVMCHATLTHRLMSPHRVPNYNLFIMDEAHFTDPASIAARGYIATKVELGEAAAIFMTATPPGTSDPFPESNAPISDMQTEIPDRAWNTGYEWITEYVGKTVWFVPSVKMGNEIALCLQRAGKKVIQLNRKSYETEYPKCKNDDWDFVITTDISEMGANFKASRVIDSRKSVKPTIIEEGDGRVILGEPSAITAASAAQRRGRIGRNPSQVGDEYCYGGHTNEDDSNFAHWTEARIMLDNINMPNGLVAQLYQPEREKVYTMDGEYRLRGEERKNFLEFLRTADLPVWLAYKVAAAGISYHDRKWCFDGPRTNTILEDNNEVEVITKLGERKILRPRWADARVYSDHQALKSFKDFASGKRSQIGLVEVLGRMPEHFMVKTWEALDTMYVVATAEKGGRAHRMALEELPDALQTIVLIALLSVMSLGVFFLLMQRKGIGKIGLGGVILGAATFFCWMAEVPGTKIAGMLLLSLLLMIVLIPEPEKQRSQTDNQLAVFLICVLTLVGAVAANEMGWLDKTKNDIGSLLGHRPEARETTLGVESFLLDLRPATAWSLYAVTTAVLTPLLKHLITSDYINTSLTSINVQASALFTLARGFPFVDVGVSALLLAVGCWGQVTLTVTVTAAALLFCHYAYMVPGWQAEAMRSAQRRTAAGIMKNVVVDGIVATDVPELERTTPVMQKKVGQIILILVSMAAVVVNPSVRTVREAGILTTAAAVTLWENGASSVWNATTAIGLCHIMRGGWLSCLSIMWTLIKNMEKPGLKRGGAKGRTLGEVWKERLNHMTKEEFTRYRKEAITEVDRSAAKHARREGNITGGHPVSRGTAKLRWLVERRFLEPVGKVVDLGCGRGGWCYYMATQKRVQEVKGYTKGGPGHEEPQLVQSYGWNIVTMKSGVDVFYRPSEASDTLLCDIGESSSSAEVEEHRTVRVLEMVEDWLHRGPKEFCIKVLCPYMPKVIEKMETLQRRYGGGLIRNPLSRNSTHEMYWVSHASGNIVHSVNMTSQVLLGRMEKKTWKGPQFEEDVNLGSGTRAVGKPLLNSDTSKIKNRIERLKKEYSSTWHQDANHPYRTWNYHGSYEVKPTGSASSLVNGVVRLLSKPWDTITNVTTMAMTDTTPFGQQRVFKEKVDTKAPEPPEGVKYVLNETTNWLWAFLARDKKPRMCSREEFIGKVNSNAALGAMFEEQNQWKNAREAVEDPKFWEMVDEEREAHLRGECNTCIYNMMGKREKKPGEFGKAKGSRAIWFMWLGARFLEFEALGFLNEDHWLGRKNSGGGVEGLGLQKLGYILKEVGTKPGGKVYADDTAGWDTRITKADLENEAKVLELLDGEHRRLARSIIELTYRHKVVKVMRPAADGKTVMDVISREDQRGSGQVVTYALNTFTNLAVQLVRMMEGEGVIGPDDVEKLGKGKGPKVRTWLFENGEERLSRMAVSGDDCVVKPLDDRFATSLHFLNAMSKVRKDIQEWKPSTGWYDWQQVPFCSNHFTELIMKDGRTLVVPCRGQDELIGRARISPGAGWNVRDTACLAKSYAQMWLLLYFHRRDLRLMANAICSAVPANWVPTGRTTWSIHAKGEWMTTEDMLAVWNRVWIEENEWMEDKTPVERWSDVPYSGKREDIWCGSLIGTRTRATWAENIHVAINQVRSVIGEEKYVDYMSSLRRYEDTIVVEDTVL

SMILES	inhibition [%]
N=C(N)Nc1ccc(C[C@H](NC(=O)c2ccccc2)C(=O)N[C@@H](CCCCN)C(=O)N[C@H](C(N)=O)c2ccccc2)cc1 (Bz-[Phe(4-guanidino)]-Lys-[Phg]-NH2)	64.7
N=C(N)c1ccc(C[C@H](NC(=O)c2ccc(C(F)(F)F)cc2)C(=O)N[C@@H](CCCCN)C(=O)N[C@H](C(N)=O)c2ccccc2)cc1	69.9
N=C(N)c1cccc(C[C@H](NC(=O)c2ccc(C(F)(F)F)cc2)C(=O)N[C@@H](CCCCN)C(=O)N[C@H](C(N)=O)c2ccccc2)c1	76.1
N=C(N)c1ccc(C[C@H](NC(=O)CCc2ccccc2)C(=O)N[C@@H](CCCCN)C(=O)N[C@H](C(N)=O)c2ccccc2)cc1	67.7
CC(=O)Nc1ccc(C[C@H](NC(=O)c2ccccc2)C(=O)N[C@@H](CCCCN)C(=O)N[C@H](C(N)=O)c2ccccc2)cc1 (Bz-[Phe(4-NH2)](Ac)-Lys-[Phg]-NH2)	93.7
